Legend:
[1] = Cytotoxicity against human NCI-H322 cells assessed as reduction in cell viability measured after 72 hrs by CellTiter-Blue cell viability assay; assay type: functional, cell-based
How it was run: (§1)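 Monolayer cultures in RPMI-1640 with 10% FBS at 37°C, seeded at 850 (H460 CTR5), 660 (H460 LKB1+/+) or 1780 (H322) cells/well so that the end point reaches 70–80% confluence. Treated 72h; vehicle 0.15% DMSO. CellTiter-Blue added until colour change (50–60, 80–90 or 100–120 min respectively), fluorescence read at 590 nm. IC50 by nonlinear regression; three independent experiments.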

[2] = Cytotoxicity against human NCI-H460 cells expressing CTR5 gene assessed as reduction in cell viability measured after 72 hrs by CellTiter-Blue cell viability assay; assay type: functional, cell-based; how it was run: as §1
[3] = Cytotoxicity against human LKB1-positive NCI-H460 cells assessed as reduction in cell viability measured after 72 hrs by CellTiter-Blue cell viability assay; assay type: functional, cell-based; how it was run: as §1
[4] = Cytotoxicity against human NCI-H322 spheroids assessed as reduction in cell viability measured after 96 hrs by CellTiter-Glo luminescence viability assay; assay type: functional; details: NCI-H322, 96 h
How it was run: (§2)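 Spheroids grown in round-bottom ultralow-attachment wells, 495 (H460 CTR5) or 650 (H322) cells/well. Drug exposure 96h with DMSO vehicle. CellTiter-Glo added, shaken 20 min, left 10 min, then luminescence read. IC50 by nonlinear regression; three independent experiments.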

[5] = Cytotoxicity against human NCI-H460 spheroids expressing CTR5 gene assessed as reduction in cell viability measured after 96 hrs by CellTiter-Glo luminescence viability assay; assay type: functional, cell-based; details: NCI-H460, 96 h; how it was run: as §2
NCI-H460 = experiment: Induction of autophagy in human NCI-H460 cells expressing CTR5 gene assessed as acidic vesicular organelle formation measured after 72 hrs by acridine orange dye based flow cytometry (reference value: 91.2%); assay type: functional
How it was run: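 H460 CTR5 cells plated in 6-well plates (0.095 × 10⁵ cells/well, RPMI-1640 with 10% FBS) and treated 24 h later with vehicle (0.15% DMSO), drug at 3 or 4 μM, or medium alone for 72 h. Bafilomycin A1 was added to the untreated well 30 min before staining as negative control. Cells were stained with acridine orange for 15 min at 37°C in the dark. Flow cytometry read the red/green (FL3/FL1) ratio; three independent experiments.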

[6] = Homo sapiens, NCI-H322, 72 h, read-out: IC50
[7] = Homo sapiens, NCI-H460, 72 h, read-out: IC50

Row | SMILES | IC50 [1, 6] [µM] | IC50 [2, 7] [µM] | IC50 [3, 7] [µM] | IC50 [4] [µM] | IC50 [5] [µM] | IC50 ([1]; nci-h322) | IC50 ([2]; nci-h460) | IC50 ([3]; nci-h460) | Activity (NCI-H460) [%]
1 | C[C@H]1[C@H](C)CC[C@@]23CC[C@]4(C)C(OC2=O)([C@H](F)C[C@@H]2[C@@]5(C)CCC(=O)C(C)(C)[C@@H]5CC[C@]24C)[C@H]13 | > 50 | > 50 | > 50 | – | – | – | – | – | –
2 | C=C(C)[C@@H]1CC[C@]2(C)[C@H](C[C@@H](F)C34OC(=O)[C@@]5(CC[C@@H](C)[C@H](C)[C@@H]35)CC[C@]42C)[C@@]1(C)CCC(=O)NCCc1ccccc1 | > 50 | > 50 | > 50 | – | – | – | – | – | –
3 | C=C(C)[C@@H]1CC[C@]2(C)[C@H](C[C@@H](F)C34OC(=O)[C@@]5(CC[C@@H](C)[C@H](C)[C@@H]35)CC[C@]42C)[C@@]1(C)CCC(=O)NCC | 7.3 | 5.3 | 7.8 | 11.6 | 5.7 | – | – | – | –
4 | C=C(C)[C@@H]1CC[C@]2(C)[C@H](C[C@@H](F)C34OC(=O)[C@@]5(CC[C@@H](C)[C@H](C)[C@@H]35)CC[C@]42C)[C@@]1(C)CCC(=O)NCCc1cccc(Cl)c1 | > 50 | > 50 | > 50 | – | – | – | – | – | –
5 | C=C(C)[C@@H]1CC[C@]2(C)[C@H](C[C@@H](F)C34OC(=O)[C@@]5(CC[C@@H](C)[C@H](C)[C@@H]35)CC[C@]42C)[C@@]1(C)CCC(=O)NCCc1ccccc1OC | > 50 | > 50 | > 50 | – | – | – | – | – | –
6 | C[C@H]1[C@H](C)CC[C@@]23CC[C@]4(C)C(OC2=O)([C@H](F)C[C@@H]2[C@@]5(C)CC[C@H](O)C(C)(C)[C@@H]5CC[C@]24C)[C@H]13 | 14.3 | 19.3 | 18.7 | – | 19.5 | – | – | – | –
7 | C[C@H]1[C@H](C)CC[C@@]23CC[C@]4(C)C(OC2=O)([C@H](F)C[C@@H]2[C@@]5(C)CCC(=O)OC(C)(C)[C@@H]5CC[C@]24C)[C@H]13 | – | – | – | – | – | Nd(Insoluble) | Nd(Insoluble) | Nd(Insoluble) | –
8 | C[C@H]1[C@H](C)CC[C@]2(C(=O)O)CC[C@]3(C)C(=CC[C@@H]4[C@@]5(C)CC[C@H](O)C(C)(C)[C@@H]5CC[C@]43C)[C@H]12 [URSOLIC ACID] | 15.3 | 14.8 | 21.1 | 18.2 | 30.8 | – | – | – | –
9 | C=C(C)[C@@H]1CC[C@]2(C)[C@H](C[C@@H](F)C34OC(=O)[C@@]5(CC[C@@H](C)[C@H](C)[C@@H]35)CC[C@]42C)[C@@]1(C)CCC(=O)NC | 6.8 | 4.5 | 6.7 | 12.1 | 3 | – | – | – | –
10 | C[C@H]1[C@H](C)CC[C@@]23CC[C@]4(C)C(OC2=O)([C@H](F)C[C@@H]2[C@@]5(C)CCC(=O)NC(C)(C)[C@@H]5CC[C@]24C)[C@H]13 | > 25 | > 25 | 13.5 | – | – | – | – | – | –
11 | C=C(C)[C@@H]1CC[C@]2(C)[C@H](C[C@@H](F)C34OC(=O)[C@@]5(CC[C@@H](C)[C@H](C)[C@@H]35)CC[C@]42C)[C@@]1(C)CCC(N)=O | 24.1 | 23 | 21.8 | – | – | – | – | – | –
12 | C=C(C)[C@@H]1CC[C@]2(C)[C@H](C[C@@H](F)C34OC(=O)[C@@]5(CC[C@@H](C)[C@H](C)[C@@H]35)CC[C@]42C)[C@@]1(C)CCC(=O)O | > 50 | > 50 | > 50 | – | – | – | – | – | –
13 | C=C(C)[C@@H]1CC[C@]2(C)[C@H](C[C@@H](F)C34OC(=O)[C@@]5(CC[C@@H](C)[C@H](C)[C@@H]35)CC[C@]42C)[C@@]1(C)CCC(=O)Nc1ccccc1 | > 50 | > 50 | > 50 | – | – | – | – | – | –
14 | C=C(C)[C@@H]1CC[C@]2(C)[C@H](C[C@@H](F)C34OC(=O)[C@@]5(CC[C@@H](C)[C@H](C)[C@@H]35)CC[C@]42C)[C@@]1(C)CCC#N | > 17 | > 17 | > 17 | – | – | – | – | – | –
15 | CO/C1=C\C(C)=C\[C@@H](C)[C@@H](O)[C@@H](C)C/C(C)=C/C=C/[C@H](OC)[C@@H]([C@@H](C)[C@@H](O)[C@H](C)[C@@]2(O)C[C@@H](O)[C@H](C)[C@@H](C(C)C)O2)OC1=O [BAFILOMYCIN A1] | – | – | – | – | – | – | – | – | 100
16 | C=C(C)[C@@H]1CC[C@]2(C)[C@H](C[C@@H](F)C34OC(=O)[C@@]5(CC[C@@H](C)[C@H](C)[C@@H]35)CC[C@]42C)[C@@]1(C)CCC(=O)NCc1ccc(C)cc1 | > 50 | > 50 | > 50 | – | – | – | – | – | –
17 | C=C(C)[C@@H]1CC[C@]2(C)[C@H](C[C@@H](F)C34OC(=O)[C@@]5(CC[C@@H](C)[C@H](C)[C@@H]35)CC[C@]42C)[C@@]1(C)CCC(=O)NCc1ccc(F)cc1 | > 50 | > 50 | > 50 | – | – | – | – | – | –

Reference: ChEMBL document CHEMBL3871266, “Synthesis and cytotoxic activity of novel A-ring cleaved ursolic acid derivatives in human non-small cell lung cancer cells” (Eur J Med Chem, 2016)
